Assay outcomes deposited in PubChem BioAssay by Johns Hopkins Ion Channel Center.
TRPC4 agonist: opens the mouse TRPC4 cation channel; HEK293 TRPC4beta/mu-opioid, Fluo4 calcium fluorescence; stronger effect = higher value; AID 2237; B-score at 10 µM; 310,000 compounds, 0.49% hits; Q9QUQ5;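 active = B-score above 5 SD of library B-scores, and initial fluorescence ratio not above library mean plus 5 SD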;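 note: positive B-score marks a calcium rise read as TRPC4 activation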
Target sequence (Q9QUQ5 whole entry, looked up): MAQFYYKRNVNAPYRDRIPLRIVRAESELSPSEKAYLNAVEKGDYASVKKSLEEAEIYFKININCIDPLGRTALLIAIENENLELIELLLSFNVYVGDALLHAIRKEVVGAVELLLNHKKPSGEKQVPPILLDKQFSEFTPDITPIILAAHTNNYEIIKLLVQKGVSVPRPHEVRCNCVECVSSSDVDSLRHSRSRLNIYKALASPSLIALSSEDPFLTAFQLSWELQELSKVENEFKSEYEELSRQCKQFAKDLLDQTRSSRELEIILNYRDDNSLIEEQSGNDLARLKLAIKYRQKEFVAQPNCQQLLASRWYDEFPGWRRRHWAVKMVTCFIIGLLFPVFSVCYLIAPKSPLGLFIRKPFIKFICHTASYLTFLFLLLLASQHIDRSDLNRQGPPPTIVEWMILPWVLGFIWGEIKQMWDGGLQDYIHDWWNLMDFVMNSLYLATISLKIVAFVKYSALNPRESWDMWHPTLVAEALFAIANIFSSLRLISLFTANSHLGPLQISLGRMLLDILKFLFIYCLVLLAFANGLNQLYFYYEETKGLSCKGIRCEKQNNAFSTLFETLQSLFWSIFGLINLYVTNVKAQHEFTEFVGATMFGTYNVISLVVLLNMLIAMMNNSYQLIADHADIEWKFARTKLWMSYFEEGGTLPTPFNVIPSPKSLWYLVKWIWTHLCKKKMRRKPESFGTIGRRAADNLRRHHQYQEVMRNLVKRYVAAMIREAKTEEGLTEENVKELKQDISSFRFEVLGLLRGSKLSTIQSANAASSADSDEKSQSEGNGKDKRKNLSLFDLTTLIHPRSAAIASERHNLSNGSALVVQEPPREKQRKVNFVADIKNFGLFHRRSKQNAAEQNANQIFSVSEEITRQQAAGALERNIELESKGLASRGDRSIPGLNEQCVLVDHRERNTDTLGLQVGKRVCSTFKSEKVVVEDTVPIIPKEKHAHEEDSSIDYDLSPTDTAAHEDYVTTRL
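System – HEK293 cells stably co-expressing mouse TRPC4beta and mu-opioid receptor · Signal – Fluo4 calcium-sensitive dye fluorescence, kinetic, 1 Hz baseline · Benchmarks – buffer (low) and maximal DAMGO (high) · Read-out – B score of integrated fluorescence ratio per well · Incubation – dye loading 45 min room temperature, 110 s kinetic read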
TRPC6 inh: mouse TRPC6 channel inhibition | Q61143 | HEK293-TRPC6, membrane potential dye, ACh-evoked depolarization; stronger effect = lower value | B-score at 10 µM | 310,000 compounds, 1.1% hits;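 active = B-score under library mean minus 3 SD, initial fluorescence not abnormally high, positive integrated signal ratio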;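 note: B-score derived from integrated fluorescence ratio over the kinetic read; more negative B-score means stronger inhibition of depolarization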
TRPC4 inh: blocks the mouse TRPC4 cation channel; 300,000 compounds, 0.39% hits; Q9QUQ5; HEK293 TRPC4beta/mu-opioid, DAMGO-evoked Fluo4 calcium flux; stronger effect = lower value; B-score at 10 µM;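 active = B-score over 3 SD under the library average, no early fluorescence shift, positive overall ratio signal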
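material = TRPC4beta/mu-opioid receptor HEK293 cell line | probe or stimulus = sequential submaximal and maximal DAMGO stimulation | compound dosing = one concentration per compound | measured by = Fluo4 Ca2+ flux fluorescence | evaluation = integrated fluorescence ratio relative to baseline, converted to per-well B score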
TRPC6 act: mouse TRPC6 channel activation; AID 2550; 310,000 compounds, 0.13% hits; HEK293-TRPC6 membrane potential dye fluorescence; stronger effect = higher value; Q61143; B-score at 10 µM;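 active = B-score of the integrated fluorescence ratio above library mean plus 3 SD, and starting fluorescence ratio within library mean plus 5 SD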;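 note: higher score means more depolarization so channel activation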
TRPC4 potent: allosterically enhances the mouse TRPC4 cation channel | AID 2227 | Q9QUQ5 | 310,000 compounds, 0.42% hits | B-score at 10 µM | HEK293 TRPC4beta/mu-opioid, DAMGO EC20, Fluo-4 Ca2+ flux; stronger effect = higher value;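 active = B-score of calcium response area above 5 SD of library B-scores, with initial fluorescence ratio within 5 SD of library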;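 note: B-score of integrated fluorescence ratio over time as area under calcium response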
TRPC4 spec 2: second selectivity test of TRPC6 inhibitors: effect on mouse TRPC4 | shares compounds with TRPC6 inh | HEK293 TRPC4/MOR, membrane potential dye fluorescence; channel activated by saturating DAMGO dose | inhibition, % at 10 µM | 920 compounds, 42% hits;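 active = compounds whose fluorescence signal differed from control wells by over 3 SD, either direction, in both duplicate plates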
TRPC4 spec: tests whether TRPC6 inhibitors also affect mouse TRPC4 | shares compounds with TRPC6 inh | activity change, negative = inhibition, % at 10 µM | AID 2777 | 920 compounds, 61% hits | HEK293 TRPC4/mu-opioid, membrane potential fluorescence;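 active = rise or fall in signal beyond 3 SD of buffer-only wells in both replicate plates, either sign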;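 note: integrated kinetic ratio of fluorescence range over baseline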
HEK293 MPD ctr 2-1: second counter-screen for TRPC6 inhibitors: parental HEK293 cells; 920 compounds, 31% hits; parental HEK293 membrane potential dye fluorescence; maximal acetylcholine challenge after compound addition; shares compounds with TRPC6 inh; signal change vs control, % at 10 µM;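 active = membrane potential signal moving either way by over 3 SD of the maximum-effect control, in both duplicate plates, meaning non-specific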
HEK293 MPD ctr-1: parental HEK293 nonspecific activity of TRPC6 inhibitors. parental HEK293 membrane potential dye fluorescence. 920 compounds, 60% hits. AID 2780. shares compounds with TRPC6 inh. membrane potential signal change, % at 10 µM;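 active = membrane potential signal shifting up or down by more than 3 SD of buffer-only wells, on both duplicate plates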
HEK293 MPD ctr-2: parental HEK293 nonspecific activity of TRPC6 modulators. shares compounds with TRPC6 inh. membrane potential dye fluorescence. membrane potential signal change, % at 10 µM. 2,400 compounds, 51% hits;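 active = membrane potential signal moves up or down beyond 5 SD from buffer-only wells, on both duplicate plates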
HEK293 MPD ctr 2-2: second check of TRPC6 modulator effects in parental HEK293 cells; shares compounds with TRPC6 inh; membrane potential dye fluorescence; after compound, maximal acetylcholine stimulation; inhibition, % at 10 µM; 2,400 compounds, 14% hits; AID 488926;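 active = membrane potential signal drops by more than 5 SD from the mean control signal, in both duplicate plates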;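 note: plate controls were acetylcholine ECmax control wells for no effect and buffer only wells for full effect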
TRPC4 ctr mod: selectivity of TRPC6 modulators against mouse TRPC4; shares compounds with TRPC6 inh; HEK293 TRPC4/mu-opioid, membrane potential fluorescence; percent change from control (negative = decrease, positive = increase), % at 10 µM; 2,400 compounds, 69% hits;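 active = membrane potential signal moved up or down beyond 5 SD of buffer control wells, in both duplicate plates, actives on both sides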;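 note: plate controls were assay buffer wells for no effect and DAMGO maximal-effect wells for full effect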
TRPC4 ctr inh 2: second selectivity test of TRPC6 modulators against mouse TRPC4; shares compounds with TRPC6 inh; HEK293 TRPC4/mu-opioid, membrane potential dye fluorescence; stimulated with maximal-effect DAMGO; inhibition, % at 10 µM; 2,400 compounds, 55% hits;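 active = drop in membrane potential signal beyond 5 SD of the control wells in both duplicate plates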;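 note: TRPC4 counter screen for TRPC6 hits run under conditions tuned for TRPC6 not TRPC4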
TRPC6 block conf: confirmation of mouse TRPC6 inhibitors; shares compounds with TRPC6 inh; HEK293-TRPC6, membrane potential dye, ACh-evoked depolarization; inhibition, % at 10 µM; 3,300 compounds, 43% hits;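 active = fluorescence ratio falls more than 5 SD below the full-stimulation control mean, in both duplicate runs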;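 note: integrated fluorescence ratio of peak minus minimum over baseline after agonist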
TRPC6 act conf: confirmation of mouse TRPC6 activators; shares compounds with TRPC6 inh; HEK293-TRPC6 membrane potential dye fluorescence, FDSS; 2,800 compounds, 11% hits; activation, % at 10 µM;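 active = ratio signal rise beyond 5 SD above unstimulated control wells' mean, seen in both duplicate runs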;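 note: plate controls were buffer EC0 wells for no effect and acetylcholine ECmax response for full effect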
Active calls of the source: *; i = inactive; x = not tested or not shown. In the library only some 2.3% were active in any assay of this set; here they are far more common.

SMILES | TRPC4 agonist | TRPC6 inh | TRPC4 inh | TRPC6 act | TRPC4 potent | HEK293 MPD ctr-2 | HEK293 MPD ctr 2-2 | TRPC4 ctr mod | TRPC4 ctr inh 2 | TRPC6 block conf | TRPC6 act conf | others
CCCCNc1nc2sc3c(c2c(=O)n1-c1cccc(Cl)c1)CCN(C)C3 | i | -6.1* | i | i | i | i | i | i | 58%* | i | i
CN(CC(=O)Nc1ccccc1Cl)C(=O)COC(=O)/C=C/c1ccccc1 | i | i | i | i | i | x | x | x | x | x | x
CCOC(=O)N1CCN(C(=O)c2cc3cc(Cl)ccc3[nH]2)CC1 | i | -6.1* | i | i | i | i | i | i | i | i | i
Cc1nc2nc(-c3ccc(Cl)cc3)nn2c(C)c1Cl | i | i | i | i | i | x | x | x | x | x | x
Cc1cccc(-c2nc(CN3CCCC(C(=O)NC4CCC(C)CC4)C3)c(C)o2)c1 (stereo unspecified) | i | -6.5* | i | i | i | 182%* | i | 33%* | 46%* | i | x
CN(C)c1nc(N/N=C/c2c[nH]c3ccccc23)nc(N2CCOCC2)n1 | i | i | i | i | i | x | x | x | x | x | x
CC(=O)Nc1ccc(CN2CCC(CO)(CCOc3ccccc3)CC2)cc1 | i | i | i | i | i | x | x | x | x | x | x
CN(C)/C=C1\Cc2ccccc2C1=O | i | i | i | i | i | x | x | x | x | x | x
CN1CCC(NC(=O)c2ccncc2)CC1 | i | i | i | i | i | x | x | x | x | x | x
Cc1nn2c(NCCN(C)C)c3c(nc2c1-c1ccccc1)CCCC3 | i | -7.3* | i | i | i | -192%* | i | -36%* | 52%* | 48%* | i
O=C(CCc1ccccc1)Nc1ccc(F)cc1F | i | i | i | i | i | x | x | x | x | x | x
Cc1ccc(C(=O)OCC(=O)Nc2ccc3[nH]c(=O)[nH]c3c2)o1 | i | i | i | i | i | x | x | x | x | x | x
Cc1ccc(NC(=O)c2cccc3c2-c2ccccc2C3=O)cc1C | i | -7.3* | i | i | i | x | x | x | x | i | i | TRPC4 spec 2=i;TRPC4 spec=i;HEK293 MPD ctr 2-1=i;HEK293 MPD ctr-1=i
Cc1nn(C(C)C(=O)N2CCN(c3ccccn3)CC2)c(=O)c2cc3occc3n12 (stereo unspecified) | i | i | i | i | i | x | x | x | x | x | x
CCc1ccc(Nc2cnn(-c3nc4ccccc4s3)c(=O)c2Cl)cc1 | i | i | i | i | i | x | x | x | x | x | x
CC(=O)c1ccc(Nc2cc(C)nc3c(C)cc(C)cc23)cc1 | i | -6.9* | -6* | i | i | x | x | x | x | i | i | TRPC4 spec 2=i;TRPC4 spec=-21%*;HEK293 MPD ctr 2-1=i;HEK293 MPD ctr-1=-327%*
Cc1ccccc1OCC(O)Cn1c(=N)n(Cc2ccccc2)c2ccccc21 (stereo unspecified) | 64* | -5.1* | -6* | i | i | 120%* | i | 40%* | 102%* | 70%* | x
COC(=O)CSc1cccc2c1C(=O)CC2c1ccccc1 (stereo unspecified) | i | -7.7* | i | i | i | x | x | x | x | i | x | TRPC4 spec 2=i;TRPC4 spec=1.9%*;HEK293 MPD ctr 2-1=i;HEK293 MPD ctr-1=3.3%*
O=C(CSc1nc2ccccc2c(=O)[nH]1)Nc1ccc(C(=O)O)cc1 | i | i | i | i | i | x | x | x | x | x | x
Cc1cccc(NC(=S)NC(C)CCc2ccccc2)c1 (stereo unspecified) | i | i | i | i | i | x | x | x | x | x | x
COc1cccc(NC(=O)C(NC2CCCC2)c2ccccc2)c1 (stereo unspecified) | i | -9.6* | i | i | i | x | x | x | x | i | x | TRPC4 spec 2=i;TRPC4 spec=12%*;HEK293 MPD ctr 2-1=245%*;HEK293 MPD ctr-1=9.7%*
Cc1cc(NCCO)c2cc(O)ccc2n1 | i | -7.8* | i | i | i | -252%* | i | -47%* | 38%* | 54%* | i
COc1cccc(CN2CCN(C(=O)c3cccc4ccccc34)CC2)c1 | i | i | i | 12* | i | i | i | 10%* | i | i | 33%*
COc1ccccc1CNC(=O)CCc1nc2ccccc2c(=O)[nH]1 | i | i | i | i | i | x | x | x | x | x | x
CCn1c(/C=C/Nc2ccccc2)[n+](CC)c2ccc(Cl)cc21 | i | -5.2* | i | i | i | -186%* | i | -34%* | 56%* | 50%* | i
COc1ccccc1OCC(=O)NCCS(=O)(=O)N1CCN(c2ccc(F)cc2)CC1 | i | -5.4* | i | i | i | i | i | i | i | i | i
O=C(NCCCn1ccnc1)C1c2ccccc2Oc2ccccc21 | i | -6* | i | i | i | i | i | 32%* | i | i | i
CNC(=S)Nc1ccc(C)cc1 | i | i | i | i | i | x | x | x | x | x | x
c1ccc2c(c1)oc1c(N3CCOCC3)ncnc12 | i | i | i | i | i | x | x | x | x | x | x
